An excerpt weighted towards active compounds, which were near 3.5% of everything screened.
RGS4 inh = RGS4 inhibitors, primary screen, cell-based, HEK293 M3R inducible RGS4, calcium flux | Regulator of G-protein signaling 4 (Homo sapiens), P49798 | Fluo-4 calcium flux; stronger effect = higher value; triggered by carbachol at its EC20 | B-score at 10 µM | actives 0.45% (n = 310,000) | AID 463165, 2010;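 active = B-score, a plate-corrected calcium signal, over three deviations above library mean, with baseline fluorescence within five deviations of library mean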;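 note: RGS4 expression induced by doxycycline in cells with stable M3 receptor; B-score is computed from the integrated fluorescence ratio over baseline after carbachol; higher B-score means a larger calcium signal and so more RGS4 inhibition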
Target sequence (P49798 whole entry, looked up): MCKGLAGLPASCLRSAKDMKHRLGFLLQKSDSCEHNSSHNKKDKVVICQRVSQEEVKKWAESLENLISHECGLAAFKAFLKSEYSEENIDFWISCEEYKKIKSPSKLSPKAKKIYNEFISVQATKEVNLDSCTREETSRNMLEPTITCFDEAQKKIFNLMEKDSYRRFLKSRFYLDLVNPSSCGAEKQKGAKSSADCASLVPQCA
RGS4 act = RGS4 potentiators or activators, primary screen, cell-based, HEK293 M3R inducible RGS4, calcium flux; B-score at 10 µM; actives 0.92% (n = 310,000); carbachol calcium flux Fluo4; stronger effect = lower value;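 active = B-score of the integrated calcium signal more than 4 SD below the library mean, with starting fluorescence not abnormally high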;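 note: negative B-score means reduced calcium response which marks RGS4 activation or potentiation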
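Reagent: ECmax carbachol challenge; Test system: M3R-expressing HEK293 line, RGS4 induced by doxycycline; Schedule: overnight RGS4 induction, 30 min dye load 37 °C, 20 min compound RT; Detection: calcium dye Fluo4 fluorescence; Read-out: Agonist-evoked peak-minus-minimum fluorescence over baseline, integrated ratio, B score.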
MrgX1 antagonist = antagonists of human MrgX1 receptor, primary screen, HEK293 cells, Fluo-4 calcium flux. Mas-related G-protein coupled receptor member X1 (Homo sapiens), Q96LB2. BAM8-22 antagonism; stronger effect = lower value. B-score at 10 µM. actives 1.3% (n = 310,000);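 active = calcium-response B-score plate-corrected more than 3 library SD below zero, starting fluorescence within 5 deviations, no agonist response on first addition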;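 note: peak minus trough fluorescence over baseline after final BAM8-22 challenge near maximal dose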
Target sequence (Q96LB2 whole entry, looked up): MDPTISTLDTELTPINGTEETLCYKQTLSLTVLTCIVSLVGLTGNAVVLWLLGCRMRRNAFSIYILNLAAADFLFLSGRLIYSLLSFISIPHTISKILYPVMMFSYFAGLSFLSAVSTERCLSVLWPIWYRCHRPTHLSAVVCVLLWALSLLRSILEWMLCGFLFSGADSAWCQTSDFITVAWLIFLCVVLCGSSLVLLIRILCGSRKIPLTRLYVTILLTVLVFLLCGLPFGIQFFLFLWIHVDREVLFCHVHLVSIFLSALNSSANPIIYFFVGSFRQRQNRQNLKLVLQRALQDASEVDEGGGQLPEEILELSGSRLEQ
MrgX1 allo act = positive allosteric modulators of MrgX1, primary screen, HEK293 cells, Fluo-4 calcium flux; Mas-related G-protein coupled receptor member X1 (Homo sapiens), Q96LB2; FDSS; stronger effect = higher value; B-score at 10 µM; actives 0.63% (n = 310,000);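 active = plate-corrected calcium response at least 3 library SD above typical, normal starting fluorescence, not activating the receptor alone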;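 note: compound read alongside a low EC10 to EC30 dose of BAM8-22 agonist; peak minus trough fluorescence over baseline measured at the second addition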
MrgX1 ag = agonists of human MrgX1 receptor, primary screen, HEK293 cells, Fluo-4 calcium flux | Mas-related G-protein coupled receptor member X1 (Homo sapiens), Q96LB2 | Fluo-4 calcium fluorescence, agonist mode; stronger effect = higher value | B-score at 10 µM | actives 0.44% (n = 310,000) | AID 588627, 2011;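 active = calcium response B-score plate-corrected fluorescence ratio at least 3 library SD, with starting fluorescence B-score inside 5 SD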
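Material: HEK293 cells stably expressing human MrgX1 receptor | Quantity: 15,000 cells per well | Times: Cells plated overnight, dye loaded 0.5 h 37 °C, 0.5 h room temperature | Measured by: Kinetic Fluo-4 NW fluorescence of intracellular calcium | Control set: Positive and negative controls per plate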
The depositor's hits bear a star.

Results for O=C(O)c1ccccc1N/N=C\c1ccnc2ccccc12 ?
RGS4 inh: inactive; RGS4 act: inactive; MrgX1 antagonist: inactive; MrgX1 allo act: inactive; MrgX1 ag: 41*

What do the screens show for `N#Cc1ccc(Cl)cc1NC(=O)COC(=O)[C@H](CCC(N)=O)NC(=O)c1ccc(F)cc1`?
RGS4 inh: inactive; RGS4 act: inactive; MrgX1 antagonist: inactive; MrgX1 allo act: inactive; MrgX1 ag: inactive

What do the screens show for `Cc1ccc(-c2nnc(N3CCN(C(=O)COc4cccc(C)c4)CC3)c3ccccc23)cc1`?
RGS4 inh: inactive; RGS4 act: -7.3*; MrgX1 antagonist: inactive; MrgX1 allo act: inactive; MrgX1 ag: inactive

Results for O=C(c1ccc(=O)[nH]c1)N1CCCc2ccccc21 ?
RGS4 inh: inactive; RGS4 act: inactive; MrgX1 antagonist: inactive; MrgX1 allo act: inactive; MrgX1 ag: inactive

Results for O=C(N/N=C/c1ccc[nH]1)c1ccc(COc2cccc3cccnc23)cc1 ?
RGS4 inh: inactive; RGS4 act: inactive; MrgX1 antagonist: -7.2*; MrgX1 allo act: 7.8*; MrgX1 ag: inactive

What do the screens show for `O=C(O)C1CN(C(=O)c2cccc(Br)c2)C1`?
RGS4 inh: inactive; RGS4 act: inactive; MrgX1 antagonist: inactive; MrgX1 allo act: inactive; MrgX1 ag: inactive

How did CCCCCCCCCCOC(=O)Cn1c(COc2ccc(OC)cc2)[n+](C)c2ccccc21 do in these assays?
RGS4 inh: inactive; RGS4 act: -9.1*; MrgX1 antagonist: -9.1*; MrgX1 allo act: inactive; MrgX1 ag: inactive

What do the screens show for `CCN=c1scc(-c2ccccc2)n1/N=C/c1ccccn1`?
RGS4 inh: inactive; RGS4 act: inactive; MrgX1 antagonist: inactive; MrgX1 allo act: 12*; MrgX1 ag: inactive

How did N#C/C(=C\c1cccc(O)c1)C(=O)Nc1ccc2c(c1)OCCO2 do in these assays?
RGS4 inh: inactive; RGS4 act: inactive; MrgX1 antagonist: inactive; MrgX1 allo act: 17*; MrgX1 ag: inactive

Results for CCOP(=O)(c1ccc(N(C)C)cc1)C(O)c1cc(OC)c(OC)c(OC)c1 (stereo not drawn) ?
RGS4 inh: inactive; RGS4 act: inactive; MrgX1 antagonist: -4.8*; MrgX1 allo act: inactive; MrgX1 ag: inactive

Results for COc1cc(C(=O)N[C@H](C(=O)Nc2nnc(C3CC3)s2)C(C)C)cc(OC)c1OC ?
RGS4 inh: inactive; RGS4 act: inactive; MrgX1 antagonist: inactive; MrgX1 allo act: inactive; MrgX1 ag: inactive

How did COc1cccc(Nc2ncnc3sccc23)c1 do in these assays?
RGS4 inh: inactive; RGS4 act: inactive; MrgX1 antagonist: inactive; MrgX1 allo act: inactive; MrgX1 ag: inactive

What do the screens show for `COc1ccc2sc(N(CCCN(C)C)C(=O)c3ccc(S(=O)(=O)N4CCCc5ccccc54)cc3)nc2c1`?
RGS4 inh: inactive; RGS4 act: -9.5*; MrgX1 antagonist: inactive; MrgX1 allo act: inactive; MrgX1 ag: inactive

Results for COCCCN1CC(=O)N2Cc3[nH]c4ccccc4c3C[C@H]2C1=O ?
RGS4 inh: inactive; RGS4 act: inactive; MrgX1 antagonist: inactive; MrgX1 allo act: inactive; MrgX1 ag: inactive

Results for O=C(OCCN1C(=O)c2cccc3c(N4CCOCC4)ccc(c23)C1=O)c1ccccc1Cl ?
RGS4 inh: inactive; RGS4 act: -8.2*; MrgX1 antagonist: inactive; MrgX1 allo act: inactive; MrgX1 ag: inactive

What do the screens show for `CCOC(=O)Cc1csc(NC(=O)c2ccc(Br)s2)n1`?
RGS4 inh: inactive; RGS4 act: inactive; MrgX1 antagonist: inactive; MrgX1 allo act: inactive; MrgX1 ag: 31*

What do the screens show for `CC(C)CN1C(=O)C(=O)N(CC(=O)N2CCN(c3ccccc3)CC2)C1=O`?
RGS4 inh: inactive; RGS4 act: inactive; MrgX1 antagonist: inactive; MrgX1 allo act: inactive; MrgX1 ag: inactive

What do the screens show for `CN1CCNC(=O)C1CC(=O)NCCc1ccccc1F` (stereo not drawn)?
RGS4 inh: inactive; RGS4 act: inactive; MrgX1 antagonist: inactive; MrgX1 allo act: inactive; MrgX1 ag: inactive

What do the screens show for `Cc1ccc(OCCC(=O)N(CC(=O)Nc2ccccc2C(F)(F)F)Cc2ccco2)cc1`?
RGS4 inh: inactive; RGS4 act: inactive; MrgX1 antagonist: inactive; MrgX1 allo act: inactive; MrgX1 ag: inactive

What do the screens show for `CC(=O)c1ccc(-n2cc(-c3ccc(C(C)(C)C)cc3)[n+]3c2SCCC3)cc1`?
RGS4 inh: inactive; RGS4 act: -9.6*; MrgX1 antagonist: inactive; MrgX1 allo act: inactive; MrgX1 ag: inactive

Results for Nc1nc(Cl)cc(NCCc2ccccc2)n1 ?
RGS4 inh: inactive; RGS4 act: inactive; MrgX1 antagonist: inactive; MrgX1 allo act: inactive; MrgX1 ag: inactive

Results for O=C(Nc1nnc(-c2ccccn2)o1)c1cccc(Cl)c1 ?
RGS4 inh: inactive; RGS4 act: inactive; MrgX1 antagonist: inactive; MrgX1 allo act: inactive; MrgX1 ag: inactive

What do the screens show for `CCC(CC)C(=O)Nc1cccc(C(=O)N2CCCCCC2)c1`?
RGS4 inh: inactive; RGS4 act: inactive; MrgX1 antagonist: inactive; MrgX1 allo act: inactive; MrgX1 ag: inactive

What do the screens show for `CCCC1=Nc2cc(C(=O)N3CCN(c4ccccn4)CC3)ccc2Sc2ccc(C)cc21`?
RGS4 inh: inactive; RGS4 act: -7.5*; MrgX1 antagonist: inactive; MrgX1 allo act: inactive; MrgX1 ag: inactive

Results for S=C(N/N=C/c1ccccc1)N1CCOCC1 ?
RGS4 inh: inactive; RGS4 act: inactive; MrgX1 antagonist: inactive; MrgX1 allo act: inactive; MrgX1 ag: inactive

How did Nc1c(C(=O)N/N=C/c2ccccc2Cl)oc2nc(-c3ccccc3)cc(-c3ccco3)c12 do in these assays?
RGS4 inh: inactive; RGS4 act: inactive; MrgX1 antagonist: -7.7*; MrgX1 allo act: inactive; MrgX1 ag: inactive

What do the screens show for `CCCc1nnc(NC(=O)C(=O)NCCN(CC)CC)s1`?
RGS4 inh: inactive; RGS4 act: -7.3*

From PubChem
